Assays:
[1] = test system: Enterococcus faecalis; test: Antibacterial activity against beta-lactamase positive Enterococcus faecalis; format: functional
Outline: (§1)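 MIC by CLSI broth microdilution for nonfastidious organisms, in cation-adjusted Mueller-Hinton broth incubated at 35°C.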

[2] = test system: Enterococcus faecium; test: Antibacterial activity against VanA-resistant Enterococcus faecium; format: functional
Outline: (§2)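 Broth microdilution MIC per CLSI guidelines, incubated at 35°C. Cation-adjusted Mueller-Hinton broth for nonfastidious organisms and staphylococci. Streptococci tested in the same broth with 3% lysed horse blood. Anaerobes tested in supplemented Brucella broth inside an anaerobe chamber (5% CO2, 5% H2, 90% N2), read after 48 h. Strains were mainly recent clinical isolates with confirmed identity.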

[3] = test system: Enterococcus faecium; test: Antibacterial activity against VanB-resistant Enterococcus faecium; format: functional; outline: as §2
[4] = test system: Corynebacterium sp.; test: Antibacterial activity against Corynebacterium sp.; format: functional
Outline: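 Broth microdilution MIC following CLSI guidelines, in cation-adjusted Mueller-Hinton broth containing 3% lysed horse blood, incubated at 35°C. Clinical isolates with identity confirmed. Reported as MIC range, MIC50 and MIC90.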

[5] = test system: Haemophilus influenzae; test: Antibacterial activity against beta-lactamase negative Haemophilus influenzae; format: functional
Outline: (§3)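 Broth microdilution MIC following CLSI guidelines, in Haemophilus test medium at 35°C.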

[6] = test system: Haemophilus influenzae; test: Antibacterial activity against beta-lactamase positive Haemophilus influenzae; format: functional; outline: as §3
[7] = test system: Legionella pneumophila; test: Antibacterial activity against Legionella pneumophila; format: functional
Outline: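 Broth microdilution MIC per CLSI guidelines, run in buffered yeast extract α-ketoglutarate broth at 35°C and read after 48 h.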

[8] = test system: Neisseria gonorrhoeae; test: Antibacterial activity against Neisseria gonorrhoeae; format: functional
Outline: (§4)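 MIC by broth microdilution in gonococcal broth, incubated at 35°C in 5% CO2. Reported as MIC range, MIC50 and MIC90.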

[9] = test system: Citrobacter koseri; test: Antibacterial activity against Citrobacter diversus; format: functional
Outline: (§5)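 Broth microdilution MIC following CLSI guidelines, in cation-adjusted Mueller-Hinton broth, incubated at 35°C. Recent clinical isolates and reference strains, with identity confirmed by automated and standard microbiological methods. Results reported as MIC range, MIC50 and MIC90.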

[10] = test system: Klebsiella aerogenes; test: Antibacterial activity against Enterobacter aerogenes; format: functional; outline: as §5
[11] = test system: Enterobacter cloacae; test: Antibacterial activity against Enterobacter cloacae; format: functional; outline: as §5
[12] = test system: Escherichia coli; test: Antibacterial activity against Escherichia coli; format: functional; outline: as §5
[13] = test system: Klebsiella pneumoniae; test: Antibacterial activity against Klebsiella pneumoniae; format: functional; outline: as §5
[14] = test system: Klebsiella pneumoniae; test: Antibacterial activity against beta-lactamase positive Klebsiella pneumoniae; format: functional; outline: as §1
[15] = test system: Morganella morganii; test: Antibacterial activity against Morganella morganii; format: functional; outline: as §5
[16] = test system: Proteus mirabilis; test: Antibacterial activity against Proteus mirabilis; format: functional; outline: as §5
[17] = test system: Proteus vulgaris; test: Antibacterial activity against Proteus vulgaris; format: functional; outline: as §5
[18] = test system: Salmonella typhimurium; test: Antibacterial activity against Salmonella enterica serovar Typhimurium; format: functional, Salmonella enterica subsp. enterica serovar Typhimurium; outline: as §5
[19] = test system: Shigella sonnei; test: Antibacterial activity against Shigella sonnei; format: functional; outline: as §5
[20] = test system: Serratia marcescens; test: Antibacterial activity against Serratia marcescens; format: functional; outline: as §5
[21] = test system: Acinetobacter sp.; test: Antibacterial activity against Acinetobacter sp.; format: functional; outline: as §5
[22] = test system: Pseudomonas aeruginosa; test: Antibacterial activity against Pseudomonas aeruginosa; format: functional; outline: as §5
[23] = test system: Stenotrophomonas maltophilia; test: Antibacterial activity against Stenotrophomonas maltophilia; format: functional; outline: as §5
[24] = test system: Fusobacterium sp.; test: Antibacterial activity against Fusobacterium sp.; format: functional
Outline: (§6)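 Anaerobic broth microdilution MIC following CLSI guidelines, in supplemented Brucella broth. Run in an anaerobe chamber under 5% CO2, 5% H2 and 90% N2 at 35°C, and read after 48 h. Reported as MIC range, MIC50 and MIC90.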

[25] = test system: Peptostreptococcus anaerobius; test: Antibacterial activity against Peptostreptococcus anaerobius; format: functional; outline: as §6
[26] = test system: Finegoldia magna; test: Antibacterial activity against Peptostreptococcus magnus; format: functional; outline: as §6
[27] = test system: Streptococcus pyogenes; test: Antibacterial activity against Streptococcus pyogenes; format: functional
Outline: (§7)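 Broth microdilution MIC following CLSI guidelines, in cation-adjusted Mueller-Hinton broth with 3% lysed horse blood. Plates incubated at 35°C. Clinical isolates and reference strains, with identity confirmed by standard microbiological methods.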

[28] = test system: Clostridium perfringens; test: Antibacterial activity against Clostridium perfringens; format: functional; outline: as §2
[29] = test system: Staphylococcus aureus; test: Antibacterial activity against oxacillin-resistant Staphylococcus aureus; format: functional; outline: as §2
[30] = test system: Staphylococcus aureus; test: Antibacterial activity against oxacillin and levofloxacin-resistant Staphylococcus aureus; format: functional; outline: as §2
[31] = test system: Staphylococcus aureus; test: Antibacterial activity against vancomycin-intermediate Staphylococcus aureus; format: functional; outline: as §2
[32] = test system: Staphylococcus epidermidis; test: Antibacterial activity against oxacillin-susceptible Staphylococcus epidermidis; format: functional; outline: as §1
[33] = test system: Staphylococcus epidermidis; test: Antibacterial activity against oxacillin-resistant Staphylococcus epidermidis; format: functional; outline: as §2
[34] = test system: Streptococcus equinus; test: Antibacterial activity against Streptococcus bovis; format: functional; outline: as §7
[35] = test system: Streptococcus pneumoniae; test: Antibacterial activity against penicillin-susceptible Streptococcus pneumoniae; format: functional; outline: as §2
[36] = test system: Streptococcus pneumoniae; test: Antibacterial activity against penicillin-intermediate resistant Streptococcus pneumoniae; format: functional; outline: as §2
[37] = test system: Streptococcus pneumoniae; test: Antibacterial activity against penicillin-resistant Streptococcus pneumoniae; format: functional; outline: as §2
[38] = test system: Streptococcus pneumoniae; test: Antibacterial activity against levofloxacin-resistant Streptococcus pneumoniae; format: functional; outline: as §2
[39] = test system: Enterococcus faecalis; test: Antibacterial activity against VanA-resistant Enterococcus faecalis; format: functional; outline: as §2
[40] = test system: Prevotella buccae; test: Antibacterial activity against Prevotella buccae; format: functional; conditions: Segatella buccae; outline: as §6
[41] = test system: Prevotella corporis; test: Antibacterial activity against Prevotella corporis; format: functional; outline: as §6
[42] = test system: Prevotella melaninogenica; test: Antibacterial activity against Prevotella melaninogenica; format: functional; outline: as §6
[43] = test system: Prevotella sp.; test: Antibacterial activity against Prevotella sp.; format: functional; outline: as §6
[44] = test system: Neisseria meningitidis; test: Antibacterial activity against Neisseria meningitidis; format: functional; outline: as §4
[45] = test system: Streptococcus salivarius; test: Antibacterial activity against Streptococcus salivarius; format: functional; outline: as §7
[46] = test system: Streptococcus mitis; test: Antibacterial activity against Streptococcus mitis; format: functional; outline: as §7
[47] = test system: Parabacteroides distasonis; test: Antimicrobial activity against Bacteroides distasonis; format: functional
Outline: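 Anaerobic broth microdilution MIC following CLSI guidelines, in supplemented Brucella broth. Incubated at 35°C in a chamber under 5% CO2, 5% H2 and 90% N2. Read after 48 h.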

C[C@H]1COc2c(N3CCN(C)CC3)c(F)cc3c(=O)c(C(=O)O)cn1c23.C[C@H]1COc2c(N3CCN(C)CC3)c(F)cc3c(=O)c(C(=O)O)cn1c23.O [LEVOFLOXACIN]
0.25 µg/mL: MIC [32]
32 µg/mL: MIC90 [4] | MIC90 [10] | MIC90 [14] | MIC50 [30] | MIC90 [47]
2 µg/mL: MIC90 [16] | MIC90 [27] | MIC50 [34] | MIC90 [34] | MIC90 [40] | MIC90 [41] | MIC90 [42] | MIC90 [43]
64 µg/mL: MIC50 [2] | MIC90 [2] | MIC90 [22] | MIC90 [30] | MIC90 [33]
0.5 µg/mL: MIC [1] | MIC50 [4] | MIC90 [13] | MIC50 [14] | MIC50 [27] | MIC90 [28] | MIC50 [35] | MIC50 [37]
1 µg/mL: MIC50 [10] | MIC90 [11] | MIC90 [12] | MIC50 [22] | MIC50 [23] | MIC90 [35] | MIC50 [36] | MIC90 [36] | MIC90 [37] | MIC50 [40] | MIC50 [41] | MIC50 [42] | MIC50 [43] | MIC50 [45] | MIC90 [45] | MIC50 [46] | MIC90 [46]
0.008 µg/mL: MIC50 [6] | MIC50 [7] | MIC50 [8] | MIC90 [8] | MIC50 [44] | MIC90 [44]
0.06 µg/mL: MIC90 [9] | MIC50 [11] | MIC50 [13] | MIC90 [18] | MIC90 [19]
16 µg/mL: MIC90 [15] | MIC90 [21] | MIC [31] | MIC50 [38] | MIC90 [38] | MIC [39]
4 µg/mL: MIC [3] | MIC90 [20] | MIC90 [23]
0.03 µg/mL: MIC90 [5] | MIC50 [9] | MIC50 [12] | MIC [17] | MIC50 [18] | MIC50 [19] | MIC [24]
0.015 µg/mL: MIC50 [5] | MIC90 [6] | MIC90 [7]
8 µg/mL: MIC50 [29] | MIC90 [29] | MIC50 [33] | MIC50 [47]
0.125 µg/mL: MIC50 [15] | MIC50 [16] | MIC50 [20] | MIC50 [21] | MIC [25] | MIC [26]
